Paper PMC2193291 (The Journal of Experimental Medicine, 2000)
Where two headings read alike, the source gives them in different places. Blank lines part the entries; values can stand above or below the molecule they belong to.

How the values were obtained:
[1] = system: cRaf/MAPK (ERK1 and 2 phosphorylation); assay: Oxidative; type: cell-based; conditions: 3T3 cells, 2 μM retinol
[2] = biological target: Gst-Raf ZiF (human cRaf-1 ZiF domain) (Homo sapiens, UniProt P04049); assay: Retinol binding by fluorescence resonance energy transfer
[3] = biological target: Drosophila PKC C1A ZiF domain (Drosophila melanogaster, UniProt P05130); assay: Retinol binding by trp fluorescence quench, Gst fusion protein
Method in brief: (§1)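 Gst-ZiF fusions expressed in E. coli BL21/DE3 and purified on glutathione-agarose to >90%. Constructs: Drosophila C1A aa 40–101; C1B aa 105–261 plus trp 262; Vav aa 464–518 plus trp 519. Protein at 250 nM in helium-degassed PBS, titrated stepwise with all-trans retinol from a methanol stock. Trp emission 330 nm (excitation 280 nm), corrected for inner filtering. Kd from nonlinear fit over at least four independent measurements.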

[4] = biological target: T1, Human PKCμ C1B ZiF domain (Homo sapiens, UniProt Q15139); assay: as above
T1 sequence (Q15139 270-320 limits assumed): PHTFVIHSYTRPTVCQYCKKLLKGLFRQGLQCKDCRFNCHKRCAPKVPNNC
Method in brief: as §1

Human PKCζ C1 ZiF domain = biological target: T2, Human PKCζ C1 ZiF domain (Homo sapiens, UniProt Q05513); assay: Retinol binding by trp fluorescence quench, Gst fusion protein
T2 sequence (Q05513 130-180 limits assumed): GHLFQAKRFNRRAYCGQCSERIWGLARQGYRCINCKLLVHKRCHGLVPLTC

[5] = biological target: Human PKCδ C1B ZiF domain (Homo sapiens, UniProt Q05655); assay: as above
Human Vav C1 ZiF domain = biological target: T3, Human Vav C1 ZiF domain (Homo sapiens, UniProt P15498); assay: Retinol binding by trp fluorescence quench, Gst fusion protein
T3 sequence (P15498 with tags, fused parts or gaps): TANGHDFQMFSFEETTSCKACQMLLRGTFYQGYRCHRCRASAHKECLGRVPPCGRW
Method in brief: as §1

[6] = biological target: T4, Human PKCμ C1A ZiF domain (Homo sapiens, UniProt Q15139); assay: as above
T4 sequence (Q15139 146-196 limits assumed): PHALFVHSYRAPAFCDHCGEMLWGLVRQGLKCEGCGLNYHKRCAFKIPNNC
Method in brief: as §1

MAPK (phospho-ERK) = assay: Peroxide activation of endogenous MAPK in Jurkat cells, phospho-ERK Western blot; type: cell-based; conditions: 100 μM H2O2, different concentrations of retinol
Method in brief: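 Jurkat cells grown serum-free and retinol-free, then given varying retinol concentrations. Activated 15 min later for 10 min with 100 μM H2O2. Endogenous MAPK activity read as phospho-ERK on Western blots.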

PKCα = PKCα (Mus musculus, UniProt P20444); assay: PKCα immunoprecipitation/kinase assay of H2O2-activated 3T3 cells; type: cell-based
Method in brief: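 3T3 cells retinol-depleted, some repleted 12 h with 2 μM retinol, then activated 10 min with graded H2O2 doses without staurosporine. Detergent lysates immunoprecipitated with PKCα antibody. Kinase activity measured in washed immunoprecipitates with H1 histone as substrate. Normalized data from six independent H2O2 titrations.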

[7] = biological target: Human cRaf-1 C1 ZiF domain (Homo sapiens, UniProt P04049); assay: Retinoid binding by quenching of intrinsic protein
[8] = biological target: Human PKCδ C1A ZiF domain (Homo sapiens, UniProt Q05655); assay: Retinol binding by trp fluorescence quench, Gst fusion protein
Method in brief: as §1

[9] = biological target: Human PKCα C1B ZiF domain (Homo sapiens, UniProt P17252); assay: as above
Method in brief: as §1

cRaf = cRaf (Homo sapiens, UniProt P04049); type: cell-based
Method in brief: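 COS-7 cells transfected with Flag-cRaf by calcium phosphate, kept 2 d in serum-free phenol-red-free DME, then given retinoids and/or scavengers (100 mM sodium azide, 1 mM N-acetylcysteine). UVB-irradiated at 400 μw/cm2 and incubated at 37°C for set times. Flag-Raf pulled down with anti-Flag M2 and washed in 0.5 M NaCl. Kinase reaction: 200 ng His-MEK(K97M), 60 μM ATP plus [γ-32P]ATP, 20 min, 30°C.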

[10] = biological target: Human PKCα C1A ZiF domain (Homo sapiens, UniProt P17252); assay: Retinol binding by trp fluorescence quench, Gst fusion protein
Method in brief: as §1

[11] = biological target: T5, S. cerevisiae PKC C1B ZiF domain (Saccharomyces cerevisiae, UniProt P24583); assay: as above
T5 sequence (P24583 481-531 limits assumed): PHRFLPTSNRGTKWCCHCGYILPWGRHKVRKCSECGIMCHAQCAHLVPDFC
Method in brief: as §1

[12] = biological target: Drosophila PKC C1B ZiF domain (Drosophila melanogaster, UniProt P05130); assay: as above
Method in brief: as §1

[13] = biological target: T6, S. cerevisiae PKC C1A ZiF domain (Saccharomyces cerevisiae, UniProt P24583); assay: Retinol binding by trp fluorescence quench, Gst fusion protein
T6 sequence (P24583 414-461 limits assumed): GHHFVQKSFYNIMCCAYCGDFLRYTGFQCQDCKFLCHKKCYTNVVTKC

Sequence of cRaf (P04049 whole entry): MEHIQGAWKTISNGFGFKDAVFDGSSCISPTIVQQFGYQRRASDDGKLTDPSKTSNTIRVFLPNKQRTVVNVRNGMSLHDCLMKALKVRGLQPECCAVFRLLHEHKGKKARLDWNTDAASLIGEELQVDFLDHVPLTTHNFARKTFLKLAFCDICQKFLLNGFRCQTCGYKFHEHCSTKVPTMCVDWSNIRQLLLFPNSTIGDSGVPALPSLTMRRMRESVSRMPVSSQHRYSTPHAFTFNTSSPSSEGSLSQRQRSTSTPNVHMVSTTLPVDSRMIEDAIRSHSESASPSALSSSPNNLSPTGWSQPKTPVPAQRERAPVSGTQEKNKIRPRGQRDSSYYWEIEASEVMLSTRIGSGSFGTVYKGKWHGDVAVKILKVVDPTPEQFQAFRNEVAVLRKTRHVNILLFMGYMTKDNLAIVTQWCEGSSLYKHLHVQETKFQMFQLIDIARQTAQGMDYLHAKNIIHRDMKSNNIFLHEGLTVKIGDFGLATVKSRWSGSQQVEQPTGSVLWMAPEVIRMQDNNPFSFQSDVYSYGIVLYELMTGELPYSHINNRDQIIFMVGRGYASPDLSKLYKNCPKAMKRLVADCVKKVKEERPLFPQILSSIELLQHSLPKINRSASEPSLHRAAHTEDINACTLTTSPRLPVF
Sequence of Human PKCδ C1B ZiF domain (Q05655 231-280): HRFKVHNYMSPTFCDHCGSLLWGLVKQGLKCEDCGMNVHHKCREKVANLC
Sequence of Human PKCδ C1A ZiF domain (Q05655 159-209): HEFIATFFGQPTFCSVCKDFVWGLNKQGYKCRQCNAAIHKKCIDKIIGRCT

Kd [2]: 25.8 nM
FRET signal ([2]; truncated Gst-Raf Zif136–186 lacking trp 187): did not elicit a FRET signal
Kd [3]: 18.5 ± 3.7 nM
Kd [4]: 17.3 ± 4 nM
Kd (Human PKCζ C1 ZiF domain): 34.1 ± 6.7 nM
Kd [5]: 67.3 ± 1.3 nM
Kd (Human Vav C1 ZiF domain): > 500 nM
Kd [6]: 18.1 ± 8 nM
Activation of PKC by phorbol ester (PKCα; 150 nM phorbol ester): not significantly enhanced
Increase of PKCα kinase activity at maximum stimulation over unstimulated cells (PKCα; 3T3 cells, 200 μM H2O2, in the presence of 2 μM retinol, 6 experiments): 20 fold
Optimum dose for enhancement of PKCα activation (PKCα; data not shown): 1 µM
Overall retinol enhancement effect on PKCα kinase activity (PKCα; presence vs absence of retinol, 200 μM H2O2): 3 fold
Intrinsic PKC activation by retinol alone (PKCα; without H2O2): no intrinsic PKC activation
Kd ([7]; Binding constant, cRaf-1 amino acids 136–195, trp fluorescence quench, ± SE): 22 ± 3.5 nM
Kd [8]: 95.2 ± 1.3 nM
Kd [9]: > 500 nM
Augmentation of UVB-induced Raf kinase activity (cRaf; COS cells replenished with 2 μM retinol, UVB): 2.2 ± 0.4 fold
Kd [10]: 20.7 ± 4 nM
Kd [11]: > 500 nM
Kd [12]: > 500 nM
Kd [13]: 17.9 ± 5.1 nM
Compound: CC1=C(/C=C/C(C)=C/C=C/C(C)=C/CO)C(C)(C)CCC1 [retinol, all-trans retinol]
MAPK activity in retinol-repleted compared with retinol-deficient cultures ([1]; 300 μM H2O2, peak at 10–15 min, phosphorylated p42): two- to threefold higher
MAPK activation by 5% FBS, retinol-sufficient vs retinol-deficient cultures ([1]; 5% FBS): no differences
Enhancement of MAPK activation by peroxide (MAPK (phospho-ERK)): dose-dependent enhancement

Effect on UVB-induced Raf activation (cRaf; N-acetylcysteine 1 mM): abolished the Raf activation
Compound: CC(=O)N[C@@H](CS)C(=O)O [N-acetylcysteine]

Compound: [2H]O[2H] [deuterated water]
Effect on UVB-induced Raf activity (cRaf; addition of deuterated water): distinct, though moderate, enhancement

Compound: [N-]=[N+]=[N-].[Na+] [sodium azide]
Effect on UVB-induced Raf activation (cRaf; sodium azide 100 mM): abolished the Raf activation

Binding to native Gst-Raf4–256 (fluorescence quenching) ([7]; 1-μM protein solution, native protein): saturable binding
Compound: CC(C=CC=C(C)C(O)CO)=CC=C1C(C)=CCCC1(C)C (stereo not shown) [14HRR, 14-hydroxy-retro-retinol]
